The source of these data is ChEMBL document CHEMBL1165869, “Synthesis, characterization and antihypertensive activity of pyridazinone derivatives” (2010).

This assay relates to Rattus norvegicus. The assay is described as follows: Antihypertensive activity against methyl prednisolone acetate-indcuced hypertension in normotensive albino rat assessed as reduction in mean arterial pressure at 20 mg/kg, ip after 1 hr. Format: functional, Artery. Also noted: scale not given: the % may be the effect or the level left. The settings on record: route intraperitoneal. An outline of the steps: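 Albino rats (200–250 g), conditioned in restrainer 10 min daily for one week; hypertension induced by s.c. methyl prednisolone acetate 20 mg/kg/wk for 2 weeks. Compound suspended in 1% CMC, given i.p.; mean arterial pressure read 1 h later in conscious rats by non-invasive tail-cuff. Groups of 5; mean ± SEM; one-way ANOVA with Dunnett test versus hypertensive control.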

Structures are written as SMILES.

As to `Cc1ccc(C2=NN(CN3CCCCC3)C(=O)CC2)cc1`, the Activity is recorded as 35.56%.

On to `Cc1ccc(C2=NN(CN3CCNCC3)C(=O)CC2)cc1`, for which the Activity was 40.98%.

In the case of `COc1ccc(C2=NN(CN3CCNCC3)C(=O)CC2)cc1`, the Activity was 35.44%.

With `O=C1CCC(c2ccc(Cl)cc2)=NN1CN1CCNCC1`, the Activity is given as 28.78%.

In the case of `O=C1CCC(c2ccc(Cl)cc2)=NN1Cn1cncn1`, the Activity was 29.77%.

For the compound `CC(C)Cc1ccc(C2=NN(CN3CCNCC3)C(=O)CC2)cc1`, the Activity came out at 32.48%.

As to `CC(C)Cc1ccc(C2=NN(CN3CCCCC3)C(=O)CC2)cc1`, the Activity is 16.09%.

As to `O=C1CCC(c2ccc(-c3ccccc3)cc2)=NN1CN1CCOCC1`, the Activity was found to be 29.52%.

Consider `O=C1CCC(c2ccc(-c3ccccc3)cc2)=NN1CN1CCCCC1`, for which the Activity stood at 29.52%.

Turning to `CN1CCN(CN2N=C(c3ccc(-c4ccccc4)cc3)CCC2=O)CC1`, the Activity is 25.58%.

For the compound `O=C1CCC(c2ccccc2)=NN1CN1CCOCC1`, the Activity is reported as 31.21%.

In the case of `O=C1CCC(c2ccccc2)=NN1CN1CCCC1`, the Activity is listed as 19.11%.

In the case of `Cc1ccc(C2=NN(CN3CCN(C)CC3)C(=O)CC2)cc1`, the Activity stood at 39.13%.

Turning to `Cc1ccc(C2=NN(CN3c4ccccc4Sc4ccccc43)C(=O)CC2)cc1`, the Activity was 34.94%.

For the compound `Cc1ccc(C2=NN(CN3CCCC3)C(=O)CC2)cc1`, the Activity amounted to 31.74%.

Turning to `COc1ccc(C2=NN(CN3CCN(C)CC3)C(=O)CC2)cc1`, the Activity turned out to be 36.05%.

As to `COc1ccc(C2=NN(CN3c4ccccc4Sc4ccccc43)C(=O)CC2)cc1`, the Activity is 33.83%.

As for `O=C1CCC(c2ccccc2)=NN1CN1CCNCC1`, the Activity came to 41.99%.

For `CCc1ccc(C2=NN(CN3CCN(C)CC3)C(=O)CC2)cc1`, the Activity came to 47.14%.

As for `O=C1CCC(c2ccc(Cl)cc2)=NN1CN1CCCCC1`, the Activity came out at 24.84%.

Consider `CN1CCN(CN2N=C(c3ccc(Cl)cc3)CCC2=O)CC1`, for which the Activity was 39.5%.

For `O=C1CCC(c2ccc(Cl)cc2)=NN1CN1c2ccccc2Sc2ccccc21`, the Activity was 38.88%.

For the compound `O=C1CCC(c2ccc(-c3ccccc3)cc2)=NN1CN1CCCC1`, the Activity stood at 30.14%.

On to `O=C1CCC(c2ccc(-c3ccccc3)cc2)=NN1Cn1cncn1`, for which the Activity was determined as 39.5%.

Turning to `O=C1CCC(c2ccccc2)=NN1CN1c2ccccc2Sc2ccccc21`, the Activity amounted to 42.4%.

Regarding `O=C1CCC(c2ccccc2)=NN1Cn1ccc2ccccc21`, the Activity was 15.81%.

`O=C1CCC(c2ccccc2)=NN1Cn1cncn1`: the Activity is on record as 38.7%.

Consider `O=C1CCC(c2ccc(Cl)cc2)=NN1CN1CCCC1`, for which the Activity is 30.01%.

With `CC(C)Cc1ccc(C2=NN(CN3CCN(C)CC3)C(=O)CC2)cc1`, the Activity was 28.29%.

Turning to `CCc1ccc(C2=NN(Cn3ccc4ccccc43)C(=O)CC2)cc1`, the Activity is recorded as 32.97%.

For `CC(C)Cc1ccc(C2=NN(CN3CCOCC3)C(=O)CC2)cc1`, the Activity is 24.22%.

Consider `COc1ccc(C2=NN(Cn3ccc4ccccc43)C(=O)CC2)cc1`, for which the Activity is 32.72%.

As to `COc1ccc(C2=NN(CN3CCCC3)C(=O)CC2)cc1`, the Activity amounted to 31.62%.

For `CC(C)Cc1ccc(C2=NN(Cn3cncn3)C(=O)CC2)cc1`, the Activity is on record as 34.94%.

Regarding `CCc1ccc(C2=NN(CN3CCOCC3)C(=O)CC2)cc1`, the Activity stood at 47.31%.

For the compound `CC(C)Cc1ccc(C2=NN(CN3c4ccccc4Sc4ccccc43)C(=O)CC2)cc1`, the Activity was 25.58%.

`CC(C)Cc1ccc(C2=NN(CN3CCCC3)C(=O)CC2)cc1`: the Activity is reported as 32.97%.

Take `COc1ccc(C2=NN(Cn3cncn3)C(=O)CC2)cc1`: the Activity is listed as 29.27%.

On to `CCc1ccc(C2=NN(CN3CCNCC3)C(=O)CC2)cc1`, for which the Activity is listed as 36.05%.

Regarding `CN1CCN(CN2N=C(c3ccccc3)CCC2=O)CC1`, the Activity is reported as 39.93%.

With `O=C1CCC(c2ccc(-c3ccccc3)cc2)=NN1CN1c2ccccc2Sc2ccccc21`, the Activity stood at 25.91%.

Turning to `O=C1CCC(c2ccc(-c3ccccc3)cc2)=NN1Cn1ccc2ccccc21`, the Activity is listed as 33.46%.

`Cc1ccc(C2=NN(Cn3cncn3)C(=O)CC2)cc1`: the Activity is 41.16%.

For `COc1ccc(C2=NN(CN3CCOCC3)C(=O)CC2)cc1`, the Activity worked out at 29.77%.

For `COc1ccc(C2=NN(CN3CCCCC3)C(=O)CC2)cc1`, the Activity is recorded as 27.16%.

In the case of `CCc1ccc(C2=NN(CN3CCCC3)C(=O)CC2)cc1`, the Activity worked out at 44.31%.

As to `O=C1CCC(c2ccccc2)=NN1CN1CCCCC1`, the Activity turned out to be 33.46%.

Regarding `O=C1CCC(c2ccc(-c3ccccc3)cc2)=NN1CN1CCNCC1`, the Activity worked out at 30.14%.

As for `Cc1ccc(C2=NN(Cn3ccc4ccccc43)C(=O)CC2)cc1`, the Activity worked out at 23.85%.

For the compound `Cc1ccc(C2=NN(CN3CCOCC3)C(=O)CC2)cc1`, the Activity came to 14.12%.

For `O=C1CCC(c2ccc(Cl)cc2)=NN1CN1CCOCC1`, the Activity turned out to be 25.83%.

As to `CCc1ccc(C2=NN(CN3CCCCC3)C(=O)CC2)cc1`, the Activity turned out to be 30.51%.

With `CCc1ccc(C2=NN(CN3c4ccccc4Sc4ccccc43)C(=O)CC2)cc1`, the Activity worked out at 36.17%.

`O=C1CCC(c2ccc(Cl)cc2)=NN1Cn1ccc2ccccc21`: the Activity stood at 36.3%.

On to `CCc1ccc(C2=NN(Cn3cncn3)C(=O)CC2)cc1`, for which the Activity is on record as 29.52%.

Regarding `CC(C)Cc1ccc(C2=NN(Cn3ccc4ccccc43)C(=O)CC2)cc1`, the Activity was found to be 28.91%.

Regarding `NNc1nncc2ccccc12` [HYDRALAZINE], the Activity is listed as 40.76%.
